In assay [1] the test system is MCF7. Nature of the assay: Cytotoxicity against human MCF7 cells after 48 hrs by MTT assay. The assay is classed as functional, cell-based. Conditions: MCF7, 48 h. A digest of the protocol:
(§1)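 MTT assay on cells grown in DMEM with 10% FBS and split at 70-80% confluence by trypsinization. Seeded 1×10^4 cells/well, attached 24 h at 37 °C. Compounds came from 10 mM DMSO stocks diluted in medium to a concentration series, with 0.1% DMSO as negative control. Cells were exposed for 48 h at 37 °C, then given MTT for 4 h. Formazan was dissolved in DMSO and read at 570 nm. IC50 was fitted from % inhibition versus control, mean of three independent experiments.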

The test system of assay [2] is MDA-MB-231. Nature of the assay: Cytotoxicity against human MDA-MB-231 cells after 48 hrs by MTT assay. Conditions: MDA-MB-231, 48 h. The assay is classed as functional, cell-based. A digest of the protocol: as §1
Assay [3] concerns HepG2. Description: Cytotoxicity against human HepG2 cells after 48 hrs by MTT assay. The assay is classed as functional, cell-based. As to conditions: HepG2, 48 h. A digest of the protocol: as §1
The test system of assay [4] is A549. Description: Cytotoxicity against human A549 cells after 48 hrs by MTT assay. The assay is classed as functional, cell-based. Conditions: A549, 48 h. In short, it runs like this: as §1
Assay [5] relates to MDA-MB-231. Nature of the assay: Induction of cell cycle arrest in human MDA-MB-231 cells assessed as accumulation at subG1 phase at 40 uM after 48 hrs by propidium iodide staining based FACS analysis (reference value: 1.69%). The assay is classed as functional.
For assay [6], the system named is MDA-MB-231. Nature of the assay: Induction of cell cycle arrest in human MDA-MB-231 cells assessed as accumulation at G2/M phase at 20 uM after 48 hrs by propidium iodide staining based FACS analysis (reference value: 18.12%). The assay is classed as functional.
The test system of assay [7] is MDA-MB-231. Description: Induction of cell cycle arrest in human MDA-MB-231 cells assessed as accumulation at S phase at 40 uM after 48 hrs by propidium iodide staining based FACS analysis (reference value: 42.22%). The assay is classed as functional.
In assay [8] the test system is MDA-MB-231. Nature of the assay: Induction of cell cycle arrest in human MDA-MB-231 cells assessed as accumulation at S phase at 20 uM after 48 hrs by propidium iodide staining based FACS analysis (reference value: 42.22%). The assay is classed as functional.
In assay [9] the test system is MDA-MB-231. Nature of the assay: Induction of cell cycle arrest in human MDA-MB-231 cells assessed as accumulation at subG1 phase at 80 uM after 48 hrs by propidium iodide staining based FACS analysis (reference value: 1.69%). The assay is classed as functional.
Assay [10] concerns MDA-MB-231. Description: Induction of cell cycle arrest in human MDA-MB-231 cells assessed as accumulation at G0/G1 phase at 40 uM after 48 hrs by propidium iodide staining based FACS analysis (reference value: 37.97%). The assay is classed as functional.
Assay [11] has as its system MDA-MB-231. Description: Induction of cell cycle arrest in human MDA-MB-231 cells assessed as accumulation at subG1 phase at 20 uM after 48 hrs by propidium iodide staining based FACS analysis (reference value: 1.69%). The assay is classed as functional.
Assay [12] concerns MDA-MB-231. Nature of the assay: Induction of cell cycle arrest in human MDA-MB-231 cells assessed as accumulation at G2/M phase at 40 uM after 48 hrs by propidium iodide staining based FACS analysis (reference value: 18.12%). The assay is classed as functional.
Assay [13] deals with MDA-MB-231. Description: Induction of cell cycle arrest in human MDA-MB-231 cells assessed as accumulation at G2/M phase at 80 uM after 48 hrs by propidium iodide staining based FACS analysis (reference value: 18.12%). The assay is classed as functional.
Assay [14] relates to MDA-MB-231. Description: Cytotoxicity against human MDA-MB-231 cells after 48 hrs by MTT assay relative to fluorouracil. The assay is classed as functional.
The test system of assay [15] is MDA-MB-231. Description: Induction of cell cycle arrest in human MDA-MB-231 cells assessed as accumulation at G0/G1 phase at 80 uM after 48 hrs by propidium iodide staining based FACS analysis (reference value: 37.97%). The assay is classed as functional.
In assay [16] the test system is MDA-MB-231. Nature of the assay: Induction of cell cycle arrest in human MDA-MB-231 cells assessed as accumulation at G2/M phase after 48 hrs by propidium iodide staining based FACS analysis (reference value: 18.12%). The assay is classed as functional.
Assay [17] relates to A549. Nature of the assay: Cytotoxicity against human A549 cells after 48 hrs by MTT assay relative to fluorouracil. The assay is classed as functional.
In assay [18] the test system is MDA-MB-231. Nature of the assay: Induction of cell cycle arrest in human MDA-MB-231 cells assessed as accumulation at S phase at 80 uM after 48 hrs by propidium iodide staining based FACS analysis (reference value: 42.22%). The assay is classed as functional.
Assay [19] concerns MDA-MB-231. Nature of the assay: Induction of cell cycle arrest in human MDA-MB-231 cells assessed as accumulation at G0/G1 phase at 20 uM after 48 hrs by propidium iodide staining based FACS analysis (reference value: 37.97%). The assay is classed as functional.

In the case of `CS(=O)(=O)N1CCC(Nc2ncc(Cl)c(Nc3ccc(Cl)cc3)n2)CC1`, the IC50 in [1], in [2], in assay [3] and in [4] was more than 200 µM each time.
As for `COc1ccc(CNc2ccnc(N3CCN(C)CC3)n2)cc1`, the IC50 in assay [1], in assay [2], in assay [3] and in assay [4] was more than 200 µM in each case.
In the case of `CN1CCN(c2nccc(NCc3ccccc3)n2)CC1`, the IC50 in [1], in [2], in assay [3] and in assay [4] was more than 200 µM throughout.
Consider `CS(=O)(=O)N1CCC(Nc2ccnc(Nc3ccc(Cl)cc3)n2)CC1`, for which the IC50 in [1] was more than 200 µM; in assay [2], 102 µM; in [3] it was 92.6 µM; in [4] it was more than 200 µM.
Consider `COc1ccc(CNc2nc(NC3CCN(S(C)(=O)=O)CC3)ncc2Cl)cc1`, for which the IC50 in assay [1] was 64.8 µM; in assay [2], 34.1 µM; in assay [3], more than 200 µM; in assay [4], 60.9 µM.
Consider `COc1ccccc1CCNc1nccc(N2CCN(C)CC2)n1`, for which the IC50 in assay [1], in assay [2], in assay [3] and in [4] was more than 200 µM in each case.
With `CS(=O)(=O)N1CCC(Nc2nccc(Nc3ccc(Cl)cc3)n2)CC1`, the IC50 in [1] was more than 200 µM; in assay [2], more than 200 µM; in assay [3] it was 78.6 µM; in assay [4] it was more than 200 µM.
For the compound `CS(=O)(=O)N1CCC(Nc2ncc(Cl)c(NCCc3ccc(Cl)cc3)n2)CC1`, the IC50 in assay [1], in assay [2], in [3] and in assay [4] was more than 200 µM each time.
As for `COc1ccc(Nc2nccc(NC3CCN(S(C)(=O)=O)CC3)n2)cc1`, the IC50 was more than 200 µM in assay [1], 57.7 µM in assay [2], 86.2 µM in [3] and 91.7 µM in [4].
With `COc1ccc(CNc2nccc(NC3CCN(S(C)(=O)=O)CC3)n2)cc1`, the IC50 in assay [1] turned out to be 16.2 µM; in assay [2] it was 7.46 µM; in [3], 20.2 µM; in assay [4], 12.8 µM. Besides, the Activity amounted to 1.03% in [5]; 33.79% in assay [6]; 29.91% in assay [7]; 32.03% in [8]; 1.26% in [9]; 32.55% in assay [10]. Besides, the Activity in assay [11] is 1.09%; in assay [12] it was 36.51%; in assay [13] it was 40.95%; in assay [15], 31.01%; in [16], “Dose-dependent effect”; in assay [18], 26.78%. The Activity in [19] worked out at 33.09%. Moreover, the “Ratio IC50” value in assay [14] and in assay [17] was 2 throughout.
For `CS(=O)(=O)N1CCC(Nc2ncc(Cl)c(NCc3ccccc3)n2)CC1`, the IC50 in assay [1] was 32.4 µM; in [2], 11.7 µM; in assay [3], more than 200 µM; in assay [4], 46.8 µM.
As for `COc1cccc(Nc2ccnc(NC3CCN(S(C)(=O)=O)CC3)n2)c1`, the IC50 in assay [1] was 77.8 µM; in assay [2], 29.4 µM; in assay [3] it was 86.6 µM; in assay [4], more than 200 µM.
Consider `COc1ccc(Nc2nccc(N3CCN(C)CC3)n2)cc1`, for which the IC50 in assay [1], in [2], in assay [3] and in assay [4] was more than 200 µM in each case.
For `COc1cccc(Nc2ccnc(N3CCN(C)CC3)n2)c1`, the IC50 in assay [1], in assay [2], in assay [3] and in assay [4] was more than 200 µM each time.
`COc1ccc(Nc2nc(NC3CCN(S(C)(=O)=O)CC3)ncc2Cl)cc1`: the IC50 in assay [1], in assay [2], in assay [3] and in [4] was more than 200 µM each time.
As for `CS(=O)(=O)N1CCC(Nc2ncc(Cl)c(Nc3ccccc3)n2)CC1`, the IC50 in assay [1], in assay [2], in assay [3] and in assay [4] was more than 200 µM each time.
On to `CS(=O)(=O)N1CCC(Nc2ncc(Cl)c(NCCc3ccccc3)n2)CC1`, for which the IC50 in assay [1] is more than 200 µM; in [2], more than 200 µM; in [3] it was 123 µM; in assay [4], more than 200 µM.
For the compound `COc1ccc(CCNc2nccc(NC3CCN(S(C)(=O)=O)CC3)n2)cc1`, the IC50 came to 32.8 µM in assay [1], 15.8 µM in assay [2], 20 µM in [3] and 21.4 µM in assay [4].
Take `COc1cccc(Nc2nc(NC3CCN(S(C)(=O)=O)CC3)ncc2Cl)c1`: the IC50 in assay [1], in [2], in assay [3] and in assay [4] was more than 200 µM throughout.
Consider `COc1cccc(Nc2nccc(NC3CCN(S(C)(=O)=O)CC3)n2)c1`, for which the IC50 in [1] is 72.1 µM; in [2] it was 109 µM; in [3] it was 67.9 µM; in [4] it was more than 200 µM.
`COc1ccc(CCNc2nc(NC3CCN(S(C)(=O)=O)CC3)ncc2Cl)cc1`: the IC50 in assay [1], in assay [2], in assay [3] and in assay [4] was more than 200 µM each time.
Consider `CN1CCN(c2ccnc(Nc3ccc(Cl)cc3)n2)CC1`, for which the IC50 in assay [1], in assay [2], in assay [3] and in [4] was more than 200 µM throughout.
`CS(=O)(=O)N1CCC(Nc2nccc(NCc3ccccc3)n2)CC1`: the IC50 in assay [1] came out at 98.5 µM; in [2], 60.8 µM; in assay [3] it was 149 µM; in assay [4], 42.5 µM.
Take `O=c1[nH]cc(F)c(=O)[nH]1` [FLUOROURACIL]: the IC50 in [1] was 39.9 µM; in [2] it was 24.6 µM.
As for `COc1ccc(CNc2ccnc(NC3CCN(S(C)(=O)=O)CC3)n2)cc1`, the IC50 in [1] was found to be 57.2 µM; in [2], 33.7 µM; in assay [3] it was 51.7 µM; in assay [4], 51.6 µM.

Values taken from ChEMBL document CHEMBL3352602, “One-pot synthesis and antiproliferative activity of novel 2,4-diaminopyrimidine derivatives bearing piperidine and piperazine moieties” (Eur J Med Chem, 2014).
